Assay [1] deals with Candida albicans. In words: Antimicrobial activity against Candida albicans ATCC 24433 after 24 hrs using sabouraud liquid medium. In kind it is functional. The gist of the method:
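Broth MIC in duplicate in Sabouraud liquid medium. Samples made up at 1 mg/mL in DMSO, then serially diluted over 100-0.1 µg/mL. Inoculum is stationary-phase culture at 10^5 cfu/mL. Incubated 37 °C for 24 h. MIC taken as the lowest concentration preventing any visible growth.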

For assay [2], the system named is Bacillus subtilis. In words: Antimicrobial activity against Bacillus subtilis IP 5832 after 24 hrs by agar well diffusion method. In kind it is functional. The gist of the method:
(§1)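 Agar well diffusion: stationary-phase culture suspended in saline at approx. 10^5 cfu/mL, 200 µL spread on Mueller-Hinton agar (bacteria) or Sabouraud agar (yeast, fungi). Test samples at 50 µg/50 µL added to wells. Incubated 24 h (bacteria, yeast) or 48 h (fungi). Read-out is inhibition zone diameter.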

Assay [3] deals with Staphylococcus aureus. In words: Antimicrobial activity against Staphylococcus aureus ATCC 25923 after 24 hrs by agar well diffusion method. In kind it is functional, organism-based. The gist of the method:
as §1

In assay [4] the test system is Aspergillus niger. The assay can be described thus: Antimicrobial activity against Aspergillus niger after 48 hrs by agar well diffusion method. In kind it is functional, organism-based. Summed up: as §1
The subject of assay [5] is Candida albicans. The assay can be described thus: Antimicrobial activity against Candida albicans ATCC 24433 after 24 hrs by agar well diffusion method. In kind it is functional. The gist of the method: as §1
(In agar diffusion tests the substance spreads into inoculated agar from a disc or well.)

Assay [6] deals with Escherichia coli. The assay can be described thus: Antimicrobial activity against Escherichia coli ATCC 25922 after 24 hrs by agar well diffusion method. In kind it is functional. The gist of the method:
as §1

≈ marks a conversion by molar mass, not a printed value. Calls of active or inactive are those of the source. The rule behind the calls is not given here.

One may read the MIC as the least concentration at which growth counts as inhibited. Low readings indicate greater potency, high ones weaker potency. As to NYSTATIN, it took 3.12 µg/mL to inhibit growth in assay [1] (MIC).
As to `O=c1cc(-c2ccc(O)cc2)oc2cc(O[C@@H]3O[C@H](CO)[C@@H](O)[C@H](O)[C@H]3O)cc(O)c12` [APIGETRIN], the “inhibition zone (IZ)” value in assay [2] came to 6 mm. The result in assay [3] and in assay [4] was inactive.
In the case of `COc1ccc(-c2oc3cc(O)c(OC)c(O)c3c(=O)c2OC)cc1O` [CENTAUREIDIN], the “inhibition zone (IZ)” value was 6 mm in assay [2] and 11 mm in assay [5]. Also, the outcome in assay [3] and in assay [4] was inactive. This compound had an MIC in assay [1] (ATCC 24433, 24 h) of 3 µg/mL (≈ 8.33 µM).
`O=c1cc(-c2ccc(O)cc2)oc2cc(O)cc(O)c12` [APIGENIN]: the “inhibition zone (IZ)” value in assay [2] is reported as 6 mm; in assay [5], 10 mm; in assay [6] it was 6 mm. Also, the outcome in assay [3] and in assay [4] was inactive. The same compound gave a minimal inhibitory concentration (MIC) in assay [1] (ATCC 24433, 24 h) of 3 µg/mL (≈ 11.1 µM).
With `COc1ccc(-c2oc3cc(O)c(OC)c(O)c3c(=O)c2OC)cc1` [SANTIN], the “inhibition zone (IZ)” value in assay [2] came to 6 mm; in assay [5] it was 8 mm; in assay [6], 6 mm. Moreover, the result in assay [3] and in assay [4] was inactive. The MIC in assay [1] (ATCC 24433, 24 h) amounted to 3 µg/mL (≈ 8.71 µM).

These data come from ChEMBL document CHEMBL1158681, “Flavones and sesquiterpene lactones from Achillea atrata subsp. multifida: antimicrobial activity” (1999).
